Measurements taken from article PMC9159088 (Chemical Science, 2022).

Columns and labels:
Huh7 xenograft tumors = assay: Mice xenograft model of HCC; assay type: in vivo, NOD-SCID mice; settings: 30 mg kg−1 ip. twice a week
Serum biochemistry assay = assay type: in vivo, NOD-SCID mice; settings: 30 mg kg−1 ip. twice a week
In short: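 Huh7 cells (5 × 106) implanted subcutaneously into left and right flanks of NOD-SCID mice. From day 7 after inoculation, test compound or reference drug given ip at 30 mg kg−1 twice a week for 34 days; bodyweight monitored. Serum AST, ALT, total bilirubin, creatinine and BUN measured for hepatorenal toxicity; significance set at P < 0.05.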

[1] = molecular target: T1, human Golgi α-mannosidase II (α-hGMII) (Homo sapiens, UniProt Q16706); assay: 4-MU-based enzyme inhibition study, wild-type α-hGMII; assay type: biochemical; settings: SI = (α-hLM Ki)/(α-hGMII Ki), Man-α-4MU substrate
T1 sequence (Q16706 1-1144): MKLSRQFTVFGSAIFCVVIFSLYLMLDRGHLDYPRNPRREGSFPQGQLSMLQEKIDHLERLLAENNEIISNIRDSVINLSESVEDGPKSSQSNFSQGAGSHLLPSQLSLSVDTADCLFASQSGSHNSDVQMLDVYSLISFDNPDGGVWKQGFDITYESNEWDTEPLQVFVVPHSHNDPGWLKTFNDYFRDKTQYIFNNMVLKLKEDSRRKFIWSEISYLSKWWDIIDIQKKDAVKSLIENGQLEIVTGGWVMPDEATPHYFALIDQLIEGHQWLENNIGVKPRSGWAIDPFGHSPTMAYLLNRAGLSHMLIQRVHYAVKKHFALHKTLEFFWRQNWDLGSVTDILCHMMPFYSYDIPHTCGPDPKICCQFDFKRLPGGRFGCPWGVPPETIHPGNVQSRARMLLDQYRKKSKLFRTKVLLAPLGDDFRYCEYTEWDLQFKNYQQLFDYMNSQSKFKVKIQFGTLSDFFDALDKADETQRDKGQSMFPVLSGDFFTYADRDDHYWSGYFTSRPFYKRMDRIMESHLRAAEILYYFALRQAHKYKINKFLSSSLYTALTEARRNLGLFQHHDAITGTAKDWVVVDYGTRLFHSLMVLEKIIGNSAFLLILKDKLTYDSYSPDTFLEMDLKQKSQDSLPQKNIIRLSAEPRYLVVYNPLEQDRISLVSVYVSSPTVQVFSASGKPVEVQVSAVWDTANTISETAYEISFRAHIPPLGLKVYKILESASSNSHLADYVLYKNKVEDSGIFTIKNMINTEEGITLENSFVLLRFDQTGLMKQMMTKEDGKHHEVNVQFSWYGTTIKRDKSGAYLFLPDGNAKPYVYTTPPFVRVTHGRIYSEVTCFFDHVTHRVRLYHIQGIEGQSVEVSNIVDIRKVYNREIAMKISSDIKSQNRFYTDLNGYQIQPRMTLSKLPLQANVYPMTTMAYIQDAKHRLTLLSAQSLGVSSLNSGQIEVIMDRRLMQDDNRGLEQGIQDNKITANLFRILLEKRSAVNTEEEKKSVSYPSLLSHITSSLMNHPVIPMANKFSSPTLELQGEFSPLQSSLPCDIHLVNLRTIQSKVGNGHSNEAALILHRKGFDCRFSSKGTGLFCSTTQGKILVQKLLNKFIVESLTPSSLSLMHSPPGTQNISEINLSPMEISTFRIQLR

α-hGMII = molecular target: T2, α-hGMII (Homo sapiens, UniProt Q16706); assay: Glycan-based; assay type: biochemical; settings: SI = (α-hLM IC50)/(α-hGMII IC50), oligosaccharide substrates
T2 sequence (Q16706 1-1144): T1 sequence (Q16706 1-1144)
In short: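 The substrate for human Golgi α-mannosidase II was 2-aminobenzamide-labelled GlcNAcMan5GlcNAc2 (GlcNAcMan5-2AB), with LNnT-2AB as internal standard. Enzyme, substrate and test compound (0, 0.3, 0.1, 0.03 μM) were incubated 24 h at 37 °C. Remaining substrate was measured by UPLC fluorescence as the peak area ratio of substrate to internal standard. Ki was taken from a Lineweaver–Burk plot. SI used lysosomal α-mannosidase IC50, run the same way with Man5-2AB substrate and NA2-2AB standard.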

[2] = system: human normal fibroblast (08C0015); assay: Cell based selectivity assay; settings: 08C0015, 24 h treatment

CNC(=O)c1cc(Oc2ccc(NC(=O)Nc3ccc(Cl)c(C(F)(F)F)c3)cc2)ccn1 [Sorafenib, sorafenib]
signs of harm / body weight during treatment (Huh7 xenograft tumors): neither mice injected with 8b-3 nor sorafenib exhibited signs of harm or decreased body weight | tumor growth compared to the control (Huh7 xenograft tumors; P < 0.05): significant reduction in tumor growth | side effects (hepatotoxicity and nephrotoxicity) (Serum biochemistry assay): no serious side effects including hepatotoxicity and nephrotoxicity were observed

O[C@H]1[C@H]2[C@H](O)CCCN2C[C@H]1O [sw, swainsonine]
SI: selectivity index [1]: 4.6 | SI: selectivity index (glycan based) (α-hGMII): 5 | increase of relative intensity of overall Man2-9GlcNAc compared to the control group [2]: about 5 fold
